# In ChEMBL document CHEMBL1129244, “Inhibition of UDP-N-acetylglucosamine import into Golgi membranes by nucleoside monophosphates” (J Med Chem, 1996):
# Legend:
# [1] = Inhibitory concentration at which there is accumulation of UDP-[3H]-GlcNAc in the lumen of the Golgi membranes.; assay type: functional, cell membranes, Oryctolagus cuniculus
# Outline: (§1)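 Rabbit liver Golgi-enriched membranes were incubated as in the import assay with 1 μM UDP-[³H]GlcNAc and varied inhibitor concentrations. Uptake was allowed to reach equilibrium (20–30 min) before membrane-associated label was measured by filtration. 1 mM AMP-PNP was added to limit UDP-GlcNAc degradation. IC50 was derived by curve fitting; values are averages of at least three independent measurements.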
# [2] = In vitro inhibition of UDP-[3H]-GlcNAc import into the lumen of the Golgi membranes from rabbit liver homogenate.; assay type: functional, tissue-based, Oryctolagus cuniculus
# Outline: (§2)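 Golgi-enriched membranes from rabbit liver homogenate incubated with 1 μM UDP-[³H]GlcNAc plus a range of inhibitor concentrations. Import into the lumen was measured by filtration under initial-velocity conditions, after 90 s at 25 °C, where uptake is linear with time. IC50 and standard deviation were obtained by curve fitting. For UDP, assays included 2 mM EDTA.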
# [3] = The compound was tested for extent of UDP-[3H]-GlcNAc accumulation into the lumen of the Golgi membranes.; assay type: functional, Oryctolagus cuniculus; outline: as §1
# [4] = The compound was tested for extent of 1 uM UDP-[3H]-GlcNAc accumulation into the lumen of the Golgi membranes from rabbit liver homogenate; assay type: functional, tissue-based, Oryctolagus cuniculus; outline: as §1
# [5] = (§3) The compound was tested for inhibition of the rate of 1 uM UDP-[3H]-GlcNAc import into the lumen of the Golgi membranes.; assay type: functional, Oryctolagus cuniculus; outline: as §2
# Oryctolagus cuniculus = species on record: Oryctolagus cuniculus; experiment: as §3; assay type: functional
SMILES,IC50 [1] [µM],IC50 [2] [µM],IC50 [3] [µM],also measured
Cc1cn([C@H]2C[C@H](N=[N+]=[N-])[C@@H](COP(=O)(O)O)O2)c(=O)[nH]c1=O (stereo in doubt; form 2) [AZIDOTHYMIDINE MONOPHOSPHATE],> 100,85,> 100,–
Nc1ccn([C@@H]2O[C@H](COP(=O)(O)O)[C@@H](O)[C@H]2O)c(=O)n1 (stereo in doubt; form 1),–,> 100,–,–
O=c1[nH]c(=O)n([C@H]2C[C@H](O)[C@@H](COP(=O)(O)O)O2)cc1/C=C/Br,–,–,–,IC50 [5]: 5 µM
O=c1ccn([C@@H]2O[C@H](COP(=O)(O)O)[C@@H](O)[C@H]2F)c(=O)[nH]1,–,11,–,–
N[C@H]1[C@@H](OP(=O)(O)OP(=O)(O)OC[C@H]2O[C@@H](n3ccc(=O)[nH]c3=O)[C@H](O)[C@@H]2O)O[C@H](CO)[C@@H](O)[C@@H]1O [URACIL DIPHOSPHATE GLUCOSAMINE],> 40,–,–,IC50 [5]: 7 µM
CCCc1cn([C@H]2C[C@H](O)[C@@H](COP(=O)(O)O)O2)c(=O)[nH]c1=O,–,–,–,IC50 [5]: 100 µM
N[C@H]1[C@@H](OP(=O)(O)OP(=O)(O)OC[C@H]2O[C@@H](n3ccc(=O)[nH]c3=O)[C@H](O)[C@@H]2O)O[C@H](CO)[C@H](O)[C@@H]1O [URACIL DIPHOSPHATE GALACTOSAMINE],–,–,–,IC50 [5]: 40 µM
Cc1cn(COCCOP(=O)(O)O)c(=O)[nH]c1=O,> 100,> 100,> 100,–
O=c1ccn(C2O[C@H](COP(=O)(O)O)[C@@H](O)[C@@H]2O)c(=O)[nH]1 (stereo partly specified),4,8,4,–
Nc1ccn([C@@H]2O[C@H](COP(=O)(O)O)[C@@H](O)[C@H]2O)c(=O)n1 (stereo in doubt; form 2),–,10,–,–
Cc1cn([C@H]2C[C@H](N=[N+]=[N-])[C@@H](COP(=O)(O)O)O2)c(=O)[nH]c1=O (stereo in doubt; form 1) [AZIDOTHYMIDINE MONOPHOSPHATE],5,7,5,–
CC(=O)N[C@@H]1[C@H](OP(=O)(O)OP(=O)(O)OC[C@H]2O[C@@H](n3ccc(=O)[nH]c3=O)[C@H](O)[C@@H]2O)O[C@@H](CO)[C@H](O)[C@H]1O,4,–,–,Km (Oryctolagus cuniculus): 2 µM; IC50 [5]: 7 µM
CC(=O)N[C@H]1[C@H]([C@H](O)[C@H](O)CO)O[C@](OP(=O)(O)OC[C@H]2O[C@@H](n3ccc(N)nc3=O)[C@H](O)[C@@H]2O)(C(=O)O)C[C@@H]1O,35,> 50,–,–
O=c1ccn([C@H]2C[C@H](O)[C@@H](COP(=O)(O)O)O2)c(=O)[nH]1 [DEOXYURIDINE MONOPHOSPHATE],–,8,–,–
CCc1cn(C2O[C@H](COP(=O)(O)O)[C@@H](O)[C@@H]2O)c(=O)[nH]c1=O (stereo partly specified),–,3.5,5,–

# Continued, in another order:
IC50 [1] [µM],IC50 [2] [µM],IC50 [3] [µM],SMILES,also measured
11,10,–,Cc1cn([C@H]2C[C@H](O)[C@@H](COP(=O)(O)O)O2)c(=O)[nH]c1=O [THYMIDINE MONOPHOSPHATE],IC50 [4]: 11 µM
–,1.5,–,Cc1cn(C2CC(F)C(COP(=O)(O)O)O2)c(=O)[nH]c1=O (stereo unspecified),–
–,> 200,–,Cc1cn([C@H]2CC[C@H](COP(=O)(O)O)O2)c(=O)[nH]c1=O,–
–,9,–,Cc1cn([C@H]2CC[C@@H](COP(=O)(O)O)O2)c(=O)[nH]c1=O,–
–,9,4,O=c1[nH]c(=O)n(C2CC(F)C(COP(=O)(O)O)O2)cc1Cl (stereo unspecified),–
–,> 40,> 40,CC#Cc1cn([C@H]2C[C@H](O)[C@@H](COP(=O)(O)O)O2)c(=O)[nH]c1=O,–
–,> 200,–,Cc1cn([C@@H]2O[C@H](COP(=O)(O)O)[C@@H](O)[C@@H]2F)c(=O)[nH]c1=O,–
–,18,35,O=c1[nH]c(=O)n(C2CSC(COP(=O)(O)O)O2)cc1F (stereo unspecified),–
